For ten molecules, IC50 results are on record in ChEMBL document CHEMBL1131577, “Auxiliary agents for the peroral administration of peptide and protein drugs: synthesis and evaluation of novel pepstatin analogues” (J Med Chem, 1998).

The target of the experiment is Pepsin A (Homo sapiens, UniProt P0DJD9). Put plainly: Inhibitory activity against pepsin as oxidation of o-phenylenediamine by Horse radish peroxidase (Pepsin sensitive). The method in brief: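 Pepsin (1 mg, 40 units, per mL of 0.05 N HCl, freshly prepared) mixed with test compound serially diluted 1:2 in DMSO, then 37.5 µg horseradish peroxidase in 0.05 N HCl added; incubated 2 h at 37 °C, then diluted 1:2 in 0.05 N HCl. Residual peroxidase oxidation of o-phenylenediamine (phosphate buffer pH 6.5, H2O2) ran 10 min at room temperature, read at 492 nm. Pepstatin dilutions served as reference.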

pIC50: −log10 of the molar value.

Sequence of Pepsin A (P0DJD9 whole entry): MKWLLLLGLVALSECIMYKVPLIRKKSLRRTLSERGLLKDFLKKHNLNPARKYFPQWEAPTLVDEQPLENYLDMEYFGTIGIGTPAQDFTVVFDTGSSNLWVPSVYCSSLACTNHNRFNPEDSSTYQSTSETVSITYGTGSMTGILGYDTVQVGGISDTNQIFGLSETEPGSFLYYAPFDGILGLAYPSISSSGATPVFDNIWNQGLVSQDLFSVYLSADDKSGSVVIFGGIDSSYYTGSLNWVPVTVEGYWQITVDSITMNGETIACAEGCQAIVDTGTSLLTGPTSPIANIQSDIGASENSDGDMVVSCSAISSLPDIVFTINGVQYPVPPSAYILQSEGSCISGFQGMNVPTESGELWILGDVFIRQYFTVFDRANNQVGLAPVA

As to `CCCCC(O)[C@@H](NC(=O)[C@@H](NC(=O)[C@@H](NC(=O)OC(C)(C)C)C(C)C)C(C)C)[C@@H](C)CC` (stereo not given in full), the pIC50 is 4.48. On to `CCCCCCCCC(O)[C@H](CC(C)C)NC(=O)[C@@H](NC(=O)[C@@H](NC(=O)OC(C)(C)C)C(C)C)C(C)C` (stereo not given in full), for which the pIC50 was 6.10.

Molecule `CCCCCCCCC(O)[C@H](CCC)NC(=O)[C@@H](NC(=O)[C@@H](NC(=O)OC(C)(C)C)C(C)C)C(C)C` (stereo not given in full) had a pIC50 of 5.97. With `CCCCC(O)[C@H](CCC)NC(=O)[C@@H](NC(=O)[C@@H](NC(=O)OC(C)(C)C)C(C)C)C(C)C` (stereo not given in full) the figure was 6.04; with `CCCCCCCCC(O)[C@@H](NC(=O)[C@@H](NC(=O)[C@@H](NC(=O)OC(C)(C)C)C(C)C)C(C)C)[C@@H](C)CC` (stereo not given in full), 4.82; with `CCCCCCC(O)[C@@H](NC(=O)[C@@H](NC(=O)[C@@H](NC(=O)OC(C)(C)C)C(C)C)C(C)C)[C@@H](C)CC` (stereo not given in full), 4.57. For the molecule `CCCCCCC(O)[C@H](CCC)NC(=O)[C@@H](NC(=O)[C@@H](NC(=O)OC(C)(C)C)C(C)C)C(C)C` (stereo not given in full), the pIC50 was 6.15. Molecule `CCCCC(O)[C@H](CC(C)C)NC(=O)[C@@H](NC(=O)[C@@H](NC(=O)OC(C)(C)C)C(C)C)C(C)C` (stereo not given in full) had a pIC50 of 5.91. `CCCCCCC(O)[C@H](CC(C)C)NC(=O)[C@@H](NC(=O)[C@@H](NC(=O)OC(C)(C)C)C(C)C)C(C)C` (stereo not given in full) had a pIC50 of 6.08.

Regarding `CC(C)CC(=O)N[C@H](C(=O)N[C@H](C(=O)N[C@@H](CC(C)C)[C@@H](O)CC(=O)N[C@@H](C)C(=O)N[C@@H](CC(C)C)[C@@H](O)CC(=O)O)C(C)C)C(C)C` [PEPSTATIN], the pIC50 was 7.23.
